Results on 46 molecules are retold here after PMC8799877 (Acta Pharmaceutica Sinica. B, 2021).

Assay [1] concerns the target BRD4(2) (Homo sapiens, UniProt O60885). As to the kind of experiment: HTRF bromodomain binding assay, BRD4. (In general: Time-resolved FRET reads energy transfer from a long-lived donor to a nearby acceptor.)
In assay [2] the target is BRD4(1) (Homo sapiens, UniProt O60885). As to the kind of experiment: HTRF bromodomain binding assay, BRD4.
Assay [3] deals with TGF-β1/Smad2/3 signaling pathway. As to the kind of experiment: Ang II-induced TGF-β1/Smad2/3 signaling in NRCFs. The assay is classed as cell-based, rat. Particulars: pretreatment, Western blot. The method, boiled down: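 Fibroblasts from hearts of 1–3-day-old neonatal SD rats: trypsin (0.8 mg/mL, 4 °C overnight), then collagenase II (0.8 mg/mL), 2 h differential plating. Treated cells lysed in RIPA, protein by BCA, 10% SDS-PAGE, nitrocellulose, 5% nonfat milk block 2 h, primary antibodies 4 °C overnight, secondary 1:10,000 2 h, chemiluminescence, densitometry.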
On the technique in general: Immunoblotting shows a protein as a band on a membrane.

For assay [4], the target named is BRD4 (Rattus norvegicus, UniProt A0A8I6A216). As to the kind of experiment: Cellular thermal shift assay. Particulars: NRCFs, 10 μmol/L, 4 h, heated from 43 to 61 °C. Format: cell-based.
The test system of assay [5] is NRCFs. As to the kind of experiment: Ang II-induced cardiac fibroblast activation. The assay is classed as cell-based, rat. Particulars: immunofluorescent staining. The method, boiled down: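 Treated neonatal rat cardiac fibroblasts fixed in 4% paraformaldehyde overnight, permeabilised with 0.1% Triton X-100 10 min, blocked in 5% BSA 20 min. Anti-α-SMA (1:300) at 4 °C overnight, then Alexa Fluor 488 goat anti-rabbit IgG (1:200) 2 h in the dark, DAPI 15 min. Imaged by laser confocal microscopy; n = 3.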

For assay [6], the system named is NRCFs. As to the kind of experiment: Wound scratch migration assay. The assay is classed as cell-based, rat. To be noted: C-34 1 μmol/L or JQ1 0.2 μmol/L, Ang II 12 or 24 h.
Assay [7] relates to MV4-11 and RS411 acute leukemia xenograft models. To be noted: 5 mg/kg; cited from earlier work.

Structures are written as SMILES. A value given as a limit tells only on which side of the number the result lay.

Molecule `OCCNc1nc(-c2ccc(Cl)cc2)c2ccccc2n1` [Compound 6] came in with an IC50 in assay [1] of 8.314 ± 0.016 µM.

Consider `CC(C)(CO)Nc1nc(-c2ccc(Cl)cc2)c2ccccc2n1` [Compound 7], for which, in assay [1], the IC50 is 12.4 ± 1.09 µM.

For the molecule `NC(=O)CNc1nc(-c2ccc(Cl)cc2)c2ccccc2n1` [Compound 8], the IC50 in assay [1] came to 4.55 ± 0.658 µM. Besides, the “fold more potent than compound 5 (BRD4(2) IC50)” value in assay [1] (vs compound 5) is “about 4 fold”.

In assay [1], `Clc1ccc(-c2nc(NCCc3c[nH]c4ccccc34)nc3ccccc23)cc1` [Compound 9] returned an IC50 of 14.8 ± 1.17 µM.

In assay [1], `Clc1ccc(-c2nc(NCc3ccco3)nc3ccccc23)cc1` [Compound 10] returned an IC50 of 13.3 ± 1.12 µM.

Turning to `COC(=O)c1ccc(CNc2nc(-c3ccc(Cl)cc3)c3ccccc3n2)cc1` [Compound 11], the IC50 in assay [1] came to 9.04 ± 0.956 µM.

In turn, `COC(=O)c1ccc(Nc2nc(-c3ccc(Cl)cc3)c3ccccc3n2)cc1` [Compound 12] displayed an IC50 in assay [1] of 7.05 ± 0.848 µM. The IC50 values of the last two molecules are within 1.5-fold of each other.

In assay [1], `O=C(O)c1ccc(Nc2nc(-c3ccc(Cl)cc3)c3ccccc3n2)cc1` [Compound 13] registered an IC50 of 3.05 ± 0.484 µM.

On to `Oc1ccc(Nc2nc(-c3ccc(Cl)cc3)c3ccccc3n2)cc1` [Compound 14], for which the IC50 in assay [1] was 4.31 ± 0.18 µM.

Molecule `Clc1ccc(-c2nc(Nc3ccccc3)nc3ccccc23)cc1` [Compound 15] gave an IC50 in assay [1] of 10.6 ± 0.367 µM.

The molecule `Cc1ccc(Nc2nc(-c3ccc(Cl)cc3)c3ccccc3n2)cc1` [Compound 16] had an IC50 in assay [1] of 8.62 ± 0.164 µM. This IC50 and that of the molecule before are within 1.5-fold of each other.

In assay [1], `CC(C)c1ccc(Nc2nc(-c3ccc(Cl)cc3)c3ccccc3n2)cc1` [Compound 17] returned an IC50 of 12.9 ± 0.947 µM.

The molecule `Clc1ccc(-c2nc(Nc3ccc(Br)cc3)nc3ccccc23)cc1` [Compound 18] had a 50% inhibitory concentration (IC50) in assay [1] of 7.02 ± 0.517 µM. This IC50 lies about 1.8-fold lower than the previous one.

For `NS(=O)(=O)c1ccc(Nc2nc(-c3ccc(Cl)cc3)c3ccccc3n2)cc1` [Compound 19], the IC50 in assay [2] came to 3370 ± 528 nM; in assay [1] it was 1.53 ± 0.185 µM. Further, the “fold more active in comparison to compound 15 (BRD4(2) IC50)” value in assay [1] (vs compound 15) is “about 7 fold”.

In assay [1], `O=S(=O)(c1ccc(Nc2nc(-c3ccc(Cl)cc3)c3ccccc3n2)cc1)N1CCOCC1` [Compound 20] came in with an IC50 of 3.88 ± 0.589 µM.

Consider `NS(=O)(=O)c1cccc(Nc2nc(-c3ccc(Cl)cc3)c3ccccc3n2)c1` [Compound 21], for which the IC50 in assay [1] is above 20 µM.

The molecule `NS(=O)(=O)c1ccc(Nc2nc(-c3ccccc3Cl)c3ccccc3n2)cc1` [Compound 23] yielded an IC50 in assay [1] of 19.7 ± 1.3 µM.

In turn, `NS(=O)(=O)c1ccc(Nc2nc(-c3cccc(Cl)c3)c3ccccc3n2)cc1` [Compound 24] came in with an IC50 in assay [1] of 15.1 ± 1.18 µM. The IC50 values of the last two molecules are within 1.5-fold of each other.

In turn, `Cc1ccc2nc(Nc3ccc(S(N)(=O)=O)cc3)nc(-c3ccc(Cl)cc3)c2c1` [Compound 25] gave an IC50 in assay [1] of 12.6 ± 0.307 µM.

Consider `NS(=O)(=O)c1ccc(Nc2nc(-c3ccc(Br)cc3)c3ccccc3n2)cc1` [Compound 26], for which the IC50 in assay [2] came to 1600 ± 205 nM; in assay [1], 1.63 ± 0.212 µM.

In turn, `NS(=O)(=O)c1ccccc1Nc1nc(-c2ccc(Br)cc2)c2ccccc2n1` [Compound 27] displayed an IC50 in assay [1] of 3.21 ± 0.206 µM.

As for `NS(=O)(=O)c1ccccc1Nc1nc(-c2ccc(F)cc2)c2ccccc2n1` [Compound 29], the values for the IC50 in assay [2] and in assay [1] were 615 ± 127 nM and 0.589 ± 0.052 µM, respectively.

Turning to `N#Cc1ccc(-c2nc(Nc3ccc(S(N)(=O)=O)cc3)nc3ccccc23)cc1` [Compound 30], the IC50 in assay [2] worked out at 588 ± 24 nM; in assay [1] it was 0.688 ± 0.016 µM.

`NS(=O)(=O)c1ccc(Nc2nc(-c3ccc(C(F)(F)F)cc3)c3ccccc3n2)cc1` [Compound 31]: the IC50 stood at 687 ± 54 nM in assay [2] and 0.424 ± 0.038 µM in assay [1].

Take `NS(=O)(=O)c1ccc(Nc2nc(-c3ccccc3)c3ccccc3n2)cc1` [Compound 32, 4-((4-Phenylquinazolin-2-yl)amino)benzenesulfonamide]: the concentration for half-maximal inhibition (IC50) in assay [1] amounted to 10.3 ± 1.01 µM.

`Cc1ccc(-c2nc(Nc3ccc(S(N)(=O)=O)cc3)nc3ccccc23)cc1` [Compound 33, 4-((4-(p-Tolyl)quinazolin-2-yl)amino)benzenesulfonamide] returned an IC50 in assay [1] of 3.23 ± 0.089 µM.

For `Cc1ccc(-c2nc(Nc3ccc(S(N)(=O)=O)cc3)nc3ccc(C)cc23)cc1` [Compound 34, 4-((6-Methyl-4-(p-tolyl)quinazolin-2-yl)amino)benzenesulfonamide], the IC50 in assay [1] is 13.6 ± 1.13 µM.

Turning to `COc1ccc(-c2nc(Nc3ccc(S(N)(=O)=O)cc3)nc3ccccc23)cc1` [Compound 35, 4-((4-(4-Methoxyphenyl)quinazolin-2-yl)amino)benzenesulfonamide], the IC50 in assay [1] was 8.12 ± 0.084 µM.

Regarding `COc1ccc(-c2nc(Nc3ccccc3S(N)(=O)=O)nc3ccccc23)cc1` [Compound 36], the IC50 in assay [1] stood at 9.91 ± 0.996 µM.

In turn, `CNC(=O)c1ccc(-c2nc(Nc3ccc(S(N)(=O)=O)cc3)nc3ccccc23)cc1` [Compound 37] gave an IC50 in assay [1] of 3.65 ± 0.562 µM.

As for `COC(=O)c1ccc(-c2nc(Nc3ccc(S(N)(=O)=O)cc3)nc3ccccc23)cc1` [Compound 38], the IC50 in assay [1] stood at 5.17 ± 0.614 µM.

Consider `COC(=O)c1ccc(-c2nc(Nc3ccccc3S(N)(=O)=O)nc3ccccc23)cc1` [Compound 39], for which the IC50 in assay [1] is 3.33 ± 0.522 µM.

In the case of `COC(=O)c1cccc(-c2nc(Nc3ccc(S(N)(=O)=O)cc3)nc3ccccc23)c1` [Compound 40], the IC50 in assay [1] was 7.62 ± 0.882 µM. Against the preceding molecule, the IC50 is about 2.3-fold higher.

The molecule `NS(=O)(=O)c1ccc(Nc2nc(-c3cccc4ccccc34)c3ccccc3n2)cc1` [Compound 41, 4-((4-(Naphthalen-1-yl)quinazolin-2-yl)amino)benzenesulfonamide] yielded an IC50 in assay [1] of 4.76 ± 0.678 µM.

For the molecule `NS(=O)(=O)c1ccc(Nc2nc(-c3ccc(OCc4ccccc4)cc3)c3ccccc3n2)cc1` [Compound 42, 4-((4-(4-(Benzyloxy)phenyl)quinazolin-2-yl)amino)benzenesulfonamide], the IC50 in assay [1] was above 20 µM.

In the case of `O=C(O)c1ccc(Nc2nc(-c3ccc(F)cc3)c3ccccc3n2)cc1` [Compound 43, 4-((4-(4-Fluorophenyl)quinazolin-2-yl)amino)benzoic acid], the IC50 in assay [2] was found to be 4470 ± 361 nM; in assay [1] it was 0.925 ± 0.081 µM.

As for `O=C(O)c1ccc(CNc2nc(-c3ccc(F)cc3)c3ccccc3n2)cc1` [Compound 44, 4-(((4-(4-Fluorophenyl)quinazolin-2-yl)amino)methyl)benzoic acid], the IC50 was found to be 5130 ± 626 nM in assay [2] and 2.07 ± 0.625 µM in assay [1].

Molecule `CC(C)c1ccc(Nc2nc(-c3ccc(F)cc3)c3ccccc3n2)cc1` [Compound 45] yielded an IC50 in assay [1] of 5.27 ± 0.367 µM.

As to `NS(=O)(=O)c1ccc(CNc2nc(-c3ccc(F)cc3)c3ccccc3n2)cc1` [Compound 46], the IC50 in assay [1] was determined as 6.12 ± 0.258 µM.

Take `NS(=O)(=O)c1ccc(CCNc2nc(-c3ccc(F)cc3)c3ccccc3n2)cc1` [Compound 47]: the IC50 in assay [1] was 18.63 ± 0.047 µM. This IC50 lies about 3-fold higher than the previous one.

In assay [1], `O=S(=O)(c1ccccc1Nc1nc(-c2ccc(F)cc2)c2ccccc2n1)N1CCOCC1` [Compound 48] displayed an IC50 of 6.69 ± 0.825 µM.

As for `O=S(=O)(c1ccc(Nc2nc(-c3ccc(F)cc3)c3ccccc3n2)cc1)N1CCOCC1` [Compound 49], the IC50 was determined as 5950 ± 248 nM in assay [2] and 1.33 ± 0.628 µM in assay [1].

With `O=C(c1ccc(Nc2nc(-c3ccc(F)cc3)c3ccccc3n2)cc1)N1CCOCC1` [Compound 50], in assay [1], the IC50 came to 3.07 ± 0.584 µM.

For the molecule `NS(=O)(=O)c1ccc(Nc2nc(Nc3ccc(Br)cc3)c3ccccc3n2)cc1` [Compound 52], the IC50 in assay [1] stood at 9.85 ± 0.993 µM. Also, the “fold decrease on potency vs compound 26 (BRD4(2) IC50)” value in assay [1] (vs compound 26) was around 6 fold.

`Cc1sc2c(c1C)C(c1ccc(Cl)cc1)=N[C@@H](CC(=O)OC(C)(C)C)c1nnc(C)n1-2` [JQ1]: the “Ang II-induced upregulation of TGF-β1, p-Smad2 and p-Smad3” value in assay [3] is listed as “comparable to those by JQ1 treatment”. Moreover, the “BRD4 thermal stabilization (CETSA, Western blot)” value in assay [4] was “in close accordance with that obtained for JQ1”. The “α-SMA fluorescence intensity after Ang II stimulation” value in assay [5] is reported as “this effect was reversed”. The “Ang II-induced cell migration (wound scratch assay)” value in assay [6] is recorded as “effectively inhibited the enhanced cell migration induced by Ang II”.

On to `Cc1nnc2n1-c1sc(C#Cc3cnn(CCCC#Cc4cccc5c4CN(C4CCC(=O)NC4=O)C5=O)c3)c(Cc3ccccc3)c1COC2` (stereo not drawn) [QCA570], for which the tumor regression entry in assay [7] is “complete and long-lasting tumor regression”.

For orientation: IC50 means the point on the concentration scale where inhibition reaches its midpoint. A lower IC50 goes with inhibition by little substance.
